Results on one compound are retold here after ChEMBL document CHEMBL5715946 (Chem Biol, 2010).

Experiment [1] in a line: Upregulation of bilirubin-specific UDP glucuronosyltransferase gene expression in serum-deprived neonatal Wistar rat cardiomyocyte at 0.37 uM incubated for 21 hrs by microarray analysis relative to control. The class given is functional, Cardiac muscle cell. The method, boiled down: (§1)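 Primary neonatal rat cardiomyocytes cultured with or without 0.37 μM compound in serum-free medium for 21 hr. Total RNA profiled on the rat genome U34A GeneChip array (about 7000 known genes).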

For experiment [2], the target named is Macrophage migration inhibitory factor (Rattus norvegicus) (UniProt P30904). The experiment is described as follows: Binding affinity to BTZO-12 sensor chip immobilized recombinant rat MIF expressed in Escherichia coli BL21 (DE3) at pH 7.3 by SPR analysis. In outline:
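SPR on a BTZO-12-type sensor chip with purified recombinant rat MIF, binding compared at pH 6.0 and pH 7.3.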
(Surface plasmon resonance follows binding to a sensor surface in real time, without labels.)

Experiment [3] shares this target. The experiment is described as follows: Inhibition of MIF tautomerase activity in rat H9c2 cells at 30 uM using L-dopachrome carboxy-methyl ester as substrate incubated for 6 hrs under serum-free medium by spectrophotometry relative to control. The class given is cell-based. The method, boiled down: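 H9c2 cells exposed to 30 μM compound for 6 hr; MIF tautomerase activity then measured in cell lysate.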

Experiment [4] can be described thus: Reduction in MIF expression in MIF siRNA transfected rat H9c2 cell culture medium at 3 uM measured after 24 hrs ELISA relative to control. The class given is functional. Further details: scale not given: the % may be the effect or the level left. In outline: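 H9c2 cells transfected with 100 nM rat MIF siRNA or negative-control siRNA using Oligofectamine in Opti-MEM, then treated with 3 μM compound for 24 hr. MIF mRNA by real-time qPCR; MIF protein in cell lysate and medium by ELISA. Mean ± SD, n = 3.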
On the technique in general: ELISA stands for enzyme-linked immunosorbent assay.

Experiment [5] relates to Antioxidant response element. Description: Induction of rat ARE activity expressed in rat H9c2 cells assessed as increase in ARE luciferase activity measured after 24 hrs by steady-glo luciferase Assay. The class given is cell-based. In outline: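 H9c2 cells transiently transfected with pGL3-ARE-Luc or pGL3-mARE-Luc, compound exposure 24 hr, luciferase read by Steady-Glo. MEC2.0 is the concentration giving a doubling of luciferase activity. Mean ± SD, n = 4.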

Experiment [6] can be described thus: Upregulation of NAD(P)H-menadione oxidoreductase gene expression in serum-deprived neonatal Wistar rat cardiomyocyte at 0.37 uM incubated for 21 hrs by microarray analysis relative to control. In kind it is functional, Cardiac muscle cell. The method, boiled down:
as §1

Experiment [7] is described as follows: Upregulation of gamma-glutamylcysteine synthetase gene expression in serum-deprived neonatal Wistar rat cardiomyocyte at 0.37 uM incubated for 21 hrs by microarray analysis relative to control. The class given is functional, Cardiac muscle cell. The method, boiled down:
(§2)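 Primary neonatal rat cardiomyocytes, isolated by proteinase digestion with preplating to deplete nonmyocytes, cultured in serum-free medium with or without 0.37 μM compound for 21 hr. Total RNA was recovered and global expression profiled on an Affymetrix GeneChip rat genome U34A array (about 7000 known genes). Change is relative to untreated cells.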

A short description of experiment [8]: Upregulation of NAD(P)H: quinone reductase gene expression in serum-deprived neonatal Wistar rat cardiomyocyte at 0.37 uM incubated for 21 hrs by microarray analysis relative to control. The class given is functional, Cardiac muscle cell. The method, boiled down: as §1
Experiment [9] can be described thus: Upregulation of heme oxygenase-1 gene expression in serum-deprived neonatal Wistar rat cardiomyocyte at 0.37 uM incubated for 21 hrs by microarray analysis relative to control. In kind it is functional, Cardiac muscle cell. The method, boiled down:
as §2

Activity calls are given as the source filed them. The rule behind the calls is not given here.

Chain of Macrophage migration inhibitory factor (Rattus norvegicus) (P30904 2-115 limits assumed): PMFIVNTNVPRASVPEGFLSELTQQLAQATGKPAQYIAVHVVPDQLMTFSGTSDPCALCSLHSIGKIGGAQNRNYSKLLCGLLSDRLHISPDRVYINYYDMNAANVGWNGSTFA

With `O=c1nc(-c2ccccn2)sc2ccccc12` [BTZO-1], the “fold change (FC)” value in [1] came out at 5.2; in experiment [6], 2.8; in experiment [7], 2.4; in [8] it was 9.4; in experiment [9] it was 2. The result in experiment [2] was Active. The compound further yielded an inhibition in experiment [3] of 20%. In addition, the Activity in experiment [4] is around 75%; in experiment [5], “Dose-Dependent Effect”. Besides, in experiment [5], the MEC2 was determined as 0.82 µM.

What is called inhibition is how much of the control response was suppressed.
